Our source for the inhibition values is ChEMBL document CHEMBL1165965, “Synthesis and structure-activity relationships of 1,2,3,4-tetrahydropyrido[2,3-b]pyrazines as potent and selective inhibitors of the anaplastic lymphoma kinase” (Bioorg Med Chem, 2010).

A value given as a limit tells only on which side of the number the result lay.

Test [1] concerns T1, Receptor-type tyrosine-protein kinase FLT3 (Homo sapiens), P36888 [D835Y].
T1 sequence (whole entry): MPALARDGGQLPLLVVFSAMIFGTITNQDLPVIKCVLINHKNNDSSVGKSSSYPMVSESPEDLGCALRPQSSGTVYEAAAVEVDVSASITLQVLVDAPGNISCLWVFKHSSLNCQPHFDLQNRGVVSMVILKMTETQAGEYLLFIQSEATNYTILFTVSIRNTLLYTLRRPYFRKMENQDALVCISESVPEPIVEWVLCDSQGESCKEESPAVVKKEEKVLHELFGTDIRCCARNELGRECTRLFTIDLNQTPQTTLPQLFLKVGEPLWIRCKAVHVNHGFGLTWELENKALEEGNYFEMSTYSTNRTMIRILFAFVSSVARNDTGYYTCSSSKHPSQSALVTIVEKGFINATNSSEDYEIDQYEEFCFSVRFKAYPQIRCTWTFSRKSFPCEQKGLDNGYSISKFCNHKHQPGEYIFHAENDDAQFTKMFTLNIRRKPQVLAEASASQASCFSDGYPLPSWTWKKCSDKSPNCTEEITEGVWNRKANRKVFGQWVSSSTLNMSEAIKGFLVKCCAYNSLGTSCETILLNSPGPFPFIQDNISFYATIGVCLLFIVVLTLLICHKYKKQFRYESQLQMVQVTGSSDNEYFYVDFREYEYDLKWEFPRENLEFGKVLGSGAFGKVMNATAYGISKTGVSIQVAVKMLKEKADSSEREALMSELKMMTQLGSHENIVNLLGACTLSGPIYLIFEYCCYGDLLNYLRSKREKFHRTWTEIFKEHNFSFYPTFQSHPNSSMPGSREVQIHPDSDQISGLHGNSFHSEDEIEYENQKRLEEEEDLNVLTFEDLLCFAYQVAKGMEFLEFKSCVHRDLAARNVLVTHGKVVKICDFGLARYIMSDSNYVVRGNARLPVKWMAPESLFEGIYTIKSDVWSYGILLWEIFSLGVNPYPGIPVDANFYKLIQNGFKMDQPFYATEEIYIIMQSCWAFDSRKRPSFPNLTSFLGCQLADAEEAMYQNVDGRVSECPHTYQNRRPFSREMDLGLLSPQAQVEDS
Kind of test: Inhibition of FLT3 D835Y mutant at 1 uM. In short, it runs like this: (§1)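 Single-concentration screen on the Ambit KINOMEscan platform, run against a panel of 250–400 kinases. Per-kinase inhibition was also summarized as S(90), the fraction of kinases inhibited by more than 90%.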

For test [2], the target named is Serine/threonine-protein kinase SIK1 (Homo sapiens) (UniProt P57059). The test can be described thus: Inhibition of SIK at 1 uM.
The target in test [3] is T2, Cytoplasmic tyrosine-protein kinase BMX (Homo sapiens) (UniProt P51813).
T2 sequence (whole entry): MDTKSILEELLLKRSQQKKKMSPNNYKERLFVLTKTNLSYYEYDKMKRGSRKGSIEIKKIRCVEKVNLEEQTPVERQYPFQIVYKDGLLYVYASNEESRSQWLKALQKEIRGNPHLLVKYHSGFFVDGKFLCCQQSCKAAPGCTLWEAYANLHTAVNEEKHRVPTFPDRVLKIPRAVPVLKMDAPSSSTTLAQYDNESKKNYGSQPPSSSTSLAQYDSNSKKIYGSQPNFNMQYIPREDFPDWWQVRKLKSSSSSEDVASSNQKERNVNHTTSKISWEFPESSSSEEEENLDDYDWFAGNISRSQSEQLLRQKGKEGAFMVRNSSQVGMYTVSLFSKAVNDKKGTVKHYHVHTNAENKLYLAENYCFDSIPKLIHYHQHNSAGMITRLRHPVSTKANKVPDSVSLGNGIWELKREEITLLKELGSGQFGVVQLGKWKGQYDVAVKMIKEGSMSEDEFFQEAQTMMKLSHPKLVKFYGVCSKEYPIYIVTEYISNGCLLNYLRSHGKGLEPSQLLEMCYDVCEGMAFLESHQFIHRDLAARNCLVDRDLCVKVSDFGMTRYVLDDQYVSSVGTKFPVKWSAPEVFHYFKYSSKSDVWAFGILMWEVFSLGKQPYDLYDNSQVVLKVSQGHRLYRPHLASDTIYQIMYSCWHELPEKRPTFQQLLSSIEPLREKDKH
The test can be described thus: Inhibition of BMX at 1 uM. In short, it runs like this:
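Ambit KINOMEscan screen at a single concentration across a 250–400 kinase panel, recorded as percent inhibition. Selectivity was expressed as S(90), the fraction of kinases inhibited >90%.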

Test [4] addresses Mast/stem cell growth factor receptor Kit (Homo sapiens) (UniProt P10721). Kind of test: Inhibition of KIT at 1 uM. In short, it runs like this: as §1
For test [5], the target named is T3, Phosphorylase b kinase gamma catalytic chain, liver/testis isoform (Homo sapiens) (UniProt P15735).
T3 sequence (whole entry): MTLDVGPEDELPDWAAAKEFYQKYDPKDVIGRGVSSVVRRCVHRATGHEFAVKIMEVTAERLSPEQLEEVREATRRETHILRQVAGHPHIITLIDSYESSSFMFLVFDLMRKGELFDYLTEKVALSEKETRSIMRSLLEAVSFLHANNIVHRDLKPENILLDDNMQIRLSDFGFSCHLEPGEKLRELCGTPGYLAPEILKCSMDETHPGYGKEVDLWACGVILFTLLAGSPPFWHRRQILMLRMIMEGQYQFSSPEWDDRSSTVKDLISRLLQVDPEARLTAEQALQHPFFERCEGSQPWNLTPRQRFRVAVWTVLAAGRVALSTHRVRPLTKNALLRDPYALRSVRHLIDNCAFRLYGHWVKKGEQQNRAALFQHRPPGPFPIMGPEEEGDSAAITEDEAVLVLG
Kind of test: Inhibition of PHKG2 at 1 uM.

For test [6], the target named is Fibroblast growth factor receptor 1 (Homo sapiens) (UniProt P11362). The test can be described thus: Inhibition of FGFR1 at 1 uM. In short, it runs like this:
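Single-concentration screen using Ambit Bioscience KINOMEscan technology across a panel of 250–400 kinases. Per-kinase inhibition from this screen was summarized as S(90), the fraction of kinases inhibited by more than 90%.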

Test [7] has as its target T4, Serine/threonine-protein kinase ULK3 (Homo sapiens) (UniProt Q6PHR2).
T4 sequence (whole entry): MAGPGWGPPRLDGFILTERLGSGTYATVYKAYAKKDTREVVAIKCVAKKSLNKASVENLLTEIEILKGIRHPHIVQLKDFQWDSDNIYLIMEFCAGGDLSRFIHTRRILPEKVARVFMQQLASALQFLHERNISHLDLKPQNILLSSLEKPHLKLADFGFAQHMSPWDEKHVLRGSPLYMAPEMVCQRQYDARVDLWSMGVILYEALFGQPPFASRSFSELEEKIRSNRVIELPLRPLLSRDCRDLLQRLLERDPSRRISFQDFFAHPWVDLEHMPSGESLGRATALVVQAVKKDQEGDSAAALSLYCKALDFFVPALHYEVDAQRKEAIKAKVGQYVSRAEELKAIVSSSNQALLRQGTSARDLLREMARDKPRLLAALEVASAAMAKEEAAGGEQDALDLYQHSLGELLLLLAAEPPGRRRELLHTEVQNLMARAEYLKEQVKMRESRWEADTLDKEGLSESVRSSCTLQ
Kind of test: Inhibition of ULK3 at 1 uM.

Chain of Mast/stem cell growth factor receptor Kit (Homo sapiens) (P10721 whole entry, canonical isoform): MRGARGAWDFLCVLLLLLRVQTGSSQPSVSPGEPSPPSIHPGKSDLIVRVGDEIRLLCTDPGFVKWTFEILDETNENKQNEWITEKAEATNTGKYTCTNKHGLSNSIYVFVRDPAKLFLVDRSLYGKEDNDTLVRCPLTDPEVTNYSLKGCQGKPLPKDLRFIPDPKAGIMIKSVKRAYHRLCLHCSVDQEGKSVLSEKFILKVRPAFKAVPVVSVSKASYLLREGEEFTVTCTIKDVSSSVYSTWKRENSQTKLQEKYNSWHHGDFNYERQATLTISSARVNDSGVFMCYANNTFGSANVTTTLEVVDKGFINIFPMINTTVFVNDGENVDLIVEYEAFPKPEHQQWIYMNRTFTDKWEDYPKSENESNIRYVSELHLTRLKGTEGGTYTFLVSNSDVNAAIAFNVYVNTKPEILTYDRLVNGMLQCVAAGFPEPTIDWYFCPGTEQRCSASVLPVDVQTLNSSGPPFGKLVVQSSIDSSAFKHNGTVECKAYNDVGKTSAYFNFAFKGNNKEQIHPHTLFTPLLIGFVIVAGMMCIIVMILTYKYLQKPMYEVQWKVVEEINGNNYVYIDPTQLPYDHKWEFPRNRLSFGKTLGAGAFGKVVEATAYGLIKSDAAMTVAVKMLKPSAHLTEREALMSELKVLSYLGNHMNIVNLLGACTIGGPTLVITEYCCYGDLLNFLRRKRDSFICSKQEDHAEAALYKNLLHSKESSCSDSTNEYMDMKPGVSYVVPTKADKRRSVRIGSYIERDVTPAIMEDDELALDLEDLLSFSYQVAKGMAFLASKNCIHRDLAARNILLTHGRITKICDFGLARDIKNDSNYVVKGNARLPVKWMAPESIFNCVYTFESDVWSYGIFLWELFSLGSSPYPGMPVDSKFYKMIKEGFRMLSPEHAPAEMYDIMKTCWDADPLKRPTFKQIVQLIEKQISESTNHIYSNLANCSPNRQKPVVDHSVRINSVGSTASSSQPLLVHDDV
Chain of Serine/threonine-protein kinase SIK1 (Homo sapiens) (P57059 whole entry): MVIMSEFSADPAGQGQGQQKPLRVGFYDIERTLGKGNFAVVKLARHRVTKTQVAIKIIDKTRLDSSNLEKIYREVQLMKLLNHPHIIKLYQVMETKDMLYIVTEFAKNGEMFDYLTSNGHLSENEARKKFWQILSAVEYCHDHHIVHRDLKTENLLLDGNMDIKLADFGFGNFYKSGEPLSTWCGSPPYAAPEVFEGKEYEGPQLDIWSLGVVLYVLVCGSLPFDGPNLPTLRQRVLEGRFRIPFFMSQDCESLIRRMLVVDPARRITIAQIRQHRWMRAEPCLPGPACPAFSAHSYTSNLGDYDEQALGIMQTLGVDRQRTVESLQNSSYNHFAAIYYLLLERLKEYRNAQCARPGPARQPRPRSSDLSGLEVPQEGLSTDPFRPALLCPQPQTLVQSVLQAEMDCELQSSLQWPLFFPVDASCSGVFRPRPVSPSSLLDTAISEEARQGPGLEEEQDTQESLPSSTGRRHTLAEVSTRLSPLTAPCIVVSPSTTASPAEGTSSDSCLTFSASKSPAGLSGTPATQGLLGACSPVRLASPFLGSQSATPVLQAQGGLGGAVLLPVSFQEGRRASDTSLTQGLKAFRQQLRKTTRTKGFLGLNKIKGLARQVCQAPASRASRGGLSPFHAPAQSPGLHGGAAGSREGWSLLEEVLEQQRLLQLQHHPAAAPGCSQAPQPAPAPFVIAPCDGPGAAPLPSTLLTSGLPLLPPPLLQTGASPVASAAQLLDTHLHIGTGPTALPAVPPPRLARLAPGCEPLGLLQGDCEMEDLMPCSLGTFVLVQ
Chain of Fibroblast growth factor receptor 1 (Homo sapiens) (P11362 22-822 limits assumed): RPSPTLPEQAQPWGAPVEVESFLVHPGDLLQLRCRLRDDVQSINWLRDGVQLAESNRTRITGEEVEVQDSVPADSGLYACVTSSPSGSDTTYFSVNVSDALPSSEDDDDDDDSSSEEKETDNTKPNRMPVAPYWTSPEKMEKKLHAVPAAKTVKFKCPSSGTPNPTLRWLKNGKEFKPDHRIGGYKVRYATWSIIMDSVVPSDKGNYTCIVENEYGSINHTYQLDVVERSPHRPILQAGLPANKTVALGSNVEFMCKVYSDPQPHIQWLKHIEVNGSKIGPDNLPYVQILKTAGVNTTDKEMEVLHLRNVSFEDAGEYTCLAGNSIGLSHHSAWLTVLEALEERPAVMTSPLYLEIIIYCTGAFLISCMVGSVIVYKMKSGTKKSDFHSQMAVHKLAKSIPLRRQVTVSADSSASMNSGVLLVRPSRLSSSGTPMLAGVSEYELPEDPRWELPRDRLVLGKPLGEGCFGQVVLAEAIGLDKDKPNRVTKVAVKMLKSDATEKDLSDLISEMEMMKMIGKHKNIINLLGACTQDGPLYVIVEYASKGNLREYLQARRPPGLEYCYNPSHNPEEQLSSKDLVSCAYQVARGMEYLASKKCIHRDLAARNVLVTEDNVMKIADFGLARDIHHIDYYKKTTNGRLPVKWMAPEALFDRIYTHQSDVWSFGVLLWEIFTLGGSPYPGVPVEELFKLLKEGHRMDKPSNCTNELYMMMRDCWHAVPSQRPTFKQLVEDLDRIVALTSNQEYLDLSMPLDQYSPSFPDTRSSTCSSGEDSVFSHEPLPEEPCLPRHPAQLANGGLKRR

As to `O=C(c1ccc(-c2cnc3c(c2)N(Cc2cc(Cl)ccc2C(F)(F)F)CCN3)cc1)N1CCCCC1`, the inhibition in test [1], in test [2], in test [3], in test [4], in test [5] and in test [6] was below 50% in each case.

Regarding `CN1CCN(c2ccc(-c3cnc4c(c3)N(Cc3c(F)ccc(F)c3Cl)CCN4)cn2)CC1`, the inhibition – broadly, the drop in the measured response relative to a control, in per cent – is below 50% in test [1]; below 50% in test [2]; below 50% in test [3]; 73% in test [4]; below 50% in test [7]; below 50% in test [5]. In test [6], this molecule registered an inhibition below 50%.

Turning to `COC1CCN(C(=O)c2ccc(-c3cnc4c(c3)N(Cc3cc(Cl)ccc3C(F)(F)F)CCN4)cc2)CC1`, the inhibition was 66.7% in test [1]; below 50% in test [2]; below 50% in test [3]; below 50% in test [4]; below 50% in test [5]; below 50% in test [6].

In the case of `O=C(O)c1ccc(-c2cnc3c(c2)N(Cc2cc(Cl)ccc2C(F)(F)F)CCN3)cc1`, the inhibition in test [1], in test [2], in test [3], in test [4], in test [5] and in test [6] was below 50% in each case.

Take `FC(F)(F)c1ccc(Cl)cc1CN1CCNc2ncc(-c3ccnc(N4CCNCC4)c3)cc21`: the inhibition in test [1] is 93%; in test [2] it was below 50%; in test [3], below 50%; in test [4], 96%; in test [7] it was below 50%; in test [5] it was below 50%. In test [6], this molecule showed an inhibition below 50%.

As for `CN1CCN(c2ccc(-c3cnc4c(c3)N(Cc3cc(Cl)ccc3Cl)CCN4)cn2)CC1`, the inhibition in test [1] was 87%; in test [2] it was below 50%; in test [3] it was below 50%; in test [4], 87%; in test [7], below 50%; in test [5], below 50%. This molecule also gave an inhibition in test [6] below 50%.

Regarding `O=C(c1ccc(-c2cnc3c(c2)N(Cc2cc(Cl)ccc2C(F)(F)F)CCN3)cc1)N1CCC(N2CCCC2)CC1`, the inhibition in test [1] was 75.5%; in test [2] it was 81.6%; in test [3] it was below 50%; in test [4], 89.5%; in test [5], below 50%; in test [6], below 50%.

Regarding `CN1CCN(c2ccc(-c3cnc4c(c3)N(Cc3cc(Cl)ccc3C(F)(F)F)CCN4)cn2)CC1`, the inhibition is 85% in test [1]; below 50% in test [2]; below 50% in test [3]; below 50% in test [4]; below 50% in test [7]; below 50% in test [5]. The molecule also gave an inhibition in test [6] below 50%.

Regarding `CC(=O)N1CCN(c2cc(-c3cnc4c(c3)N(Cc3cc(Cl)ccc3C(F)(F)F)CCN4)ccn2)CC1`, the inhibition in test [1] is 87%; in test [2], below 50%; in test [3], below 50%; in test [4], 75%; in test [7], below 50%; in test [5], below 50%. The molecule further came in with an inhibition in test [6] below 50%.

For the molecule `CN1CCN(c2ccc(-c3cnc4c(c3)N(Cc3cc(F)ccc3F)CCN4)cn2)CC1`, the inhibition is 80.8% in test [1]; below 50% in test [2]; below 50% in test [3]; 56.5% in test [4]; below 50% in test [7]; below 50% in test [5]. In test [6], this molecule gave an inhibition below 50%.
